Compounds with a hit are over-represented: about 4.4% of the library has one in this group of screens.
EBI2 block – EBI2 (human) antagonism; EBI2 beta-arrestin recruitment, luminescence, 7a,25-OHC stimulated; inhibition, % at 5 µM; hit rate 0.81% among 360,000; AID 651636; in the data active = inhibition above about 38%;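 note: enzyme fragment complementation signal reports receptor beta-arrestin coupling in cells; 0% = agonist plus DMSO wells and 100% = wells without agonist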
Target sequence (P32249 whole entry, looked up, the tested form may be a part): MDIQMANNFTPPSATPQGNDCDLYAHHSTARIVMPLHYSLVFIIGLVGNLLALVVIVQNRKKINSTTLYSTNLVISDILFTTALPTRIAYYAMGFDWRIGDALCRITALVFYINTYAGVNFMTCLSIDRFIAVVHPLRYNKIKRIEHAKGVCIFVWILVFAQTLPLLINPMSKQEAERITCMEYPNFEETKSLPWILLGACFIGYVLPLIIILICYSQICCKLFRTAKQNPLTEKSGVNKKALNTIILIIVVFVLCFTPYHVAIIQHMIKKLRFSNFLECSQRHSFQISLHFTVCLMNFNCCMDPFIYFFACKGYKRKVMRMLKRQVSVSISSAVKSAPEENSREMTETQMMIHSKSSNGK
MPTP block – inhibitors of mitochondrial permeability transition pore. isolated mouse mitochondria, Ca2+ swelling absorbance, 30 min. inhibition, % at 10 µM. hit rate 1.4% among 360,000;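 active = inhibition of 50% or more, scaled per plate between neutral and stimulator controls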;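 note: 0% = DMSO wells given calcium and 100% = 1 mM EGTA wells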
GRIN3A LBD mod – modulators (binders) of human NR3A ligand-binding domain; NR3A LBD differential scanning fluorimetry, Tm shift; 0% = protein alone, 100% = glycine-bound protein; Tm shift relative to glycine control, % at 25 µM; hit rate 2.5% among 340,000;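 active = melting temperature shift of at least 10% of the positive control shift, at one fixed dose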
SENP1 FRET inh – blocks the human SENP1 SUMO protease catalytic domain | Q9P0U3 | recombinant SENP1 catalytic domain, CyPet-SUMO1-YPet FRET cleavage | inhibition, % at 10 µM | hit rate 0.21% among 360,000 | AID 624204;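 active = inhibition at least 30% at 10 µM, raw YFP signal under a set limit, fluorescence ratio 0.5 to 1.5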;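 note: 0% = enzyme with DMSO and 100% = no enzyme wells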
Target sequence (Q9P0U3 419-644 limits assumed): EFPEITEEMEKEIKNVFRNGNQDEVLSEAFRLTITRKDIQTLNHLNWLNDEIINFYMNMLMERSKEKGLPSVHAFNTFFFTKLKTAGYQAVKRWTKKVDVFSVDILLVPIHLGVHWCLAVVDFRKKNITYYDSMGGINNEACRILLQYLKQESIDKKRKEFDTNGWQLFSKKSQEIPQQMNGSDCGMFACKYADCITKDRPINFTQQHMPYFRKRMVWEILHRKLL
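Test system: recombinant human SENP1 catalytic domain, His6-tagged / Medium: pH 8 Tris buffer with EDTA, NaCl, BME, BSA, NP40, catalase / Also added: SUMO1 FRET substrate flanked by Cypet and Ypet, 25 nM / Times: 50 min reaction at room temperature / Signal: FRET, CFP and YFP emission / Control set: no-enzyme low control and enzyme-plus-DMSO high control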
MPTP counter – membrane potential counter-screen of mitochondrial pore inhibitors. AID 624504. shares compounds with MPTP block. isolated mitochondria, Rhodamine 123 fluorescence. hit rate 78% among 5,000. inhibition, % at 10 µM; in the data active = inhibition above about 22%;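 note: 0% = DMSO vehicle and 100% = positive control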
MPTP swell DR – MPTP inhibition, dose response swelling confirmation | AID 651561 | isolated mitochondria swelling, absorbance | shares compounds with MPTP block | hit rate 58% among 780 | IC50, µM; in the data active = IC50 below about 20 µM
MPTP counter DR – MPTP inhibitor counter-screen activity, dose response; shares compounds with MPTP block; isolated mitochondria counterscreen, fluorescence read-out; IC50, µM; hit rate 49% among 780; in the data active = IC50 below about 80 µM
An asterisk follows results filed as active; x = not tested or not shown.

SMILES	EBI2 block	MPTP block	GRIN3A LBD mod	SENP1 FRET inh	MPTP counter	others
CC(C)c1ccc(S(=O)(=O)c2n[nH]n3c2nc(=O)c2ccccc23)cc1	-6.1	57.6*	-10.4	-3.7	60.4*
COc1ccccc1-n1c(SCC(=O)c2ccc(O)cc2O)nc2cc([N+](=O)[O-])ccc21	17.4	88.4*	29.9*	3.1	66.3*
C/C(=N\Nc1nc2ccccc2s1)c1ccc2c(c1)OCO2	17.1	-0.2	-2.4	-1.4	x
CCOc1ccc(Br)cc1C(=O)N/N=C/c1ccccn1	-4.3	-0.6	0.6	-4.8	x
COC(=O)Nc1csc2c1NC(=O)CCCC2	-9.1	0.2	0.8	3.6	x
Cn1c(CCCOc2ccc(Cl)cc2Cl)nnc1SCC(=O)Nc1cccc(F)c1	0.9	-20.8	0.8	2.4	x
CCOc1cc(NC(=S)NCC2CCCO2)c(OCC)cc1NC(=O)c1ccccc1F (stereo not drawn)	38.4	-0.9	-8.6	-12.6	x
Cc1ccccc1-c1nn(-c2ccc(F)cc2F)cc1CNCCCN(C)C	-14.8	86.6*	-0.6	-1.0	-12.4
O=C(c1ccccc1)c1ccc(OCCOCCN2CCN(Cc3ccccc3)CC2)cc1	-2.8	83.5*	-1.9	-0.5	10.4	MPTP swell DR=18.2*;MPTP counter DR=27.2*
Cc1ccc(Oc2ccc(NC(=O)Cn3ccsc3=N)cc2)cc1	-5.4	88.9*	0.9	-2.3	-25.1	MPTP swell DR=6.33*;MPTP counter DR=>80
Fc1ccc(C2c3cccn3CCN2C(=S)Nc2cccc(Br)c2)cc1 (stereo not drawn)	-0.1	90.3*	7.2	-1.5	66.4*
O=C(CCc1ccccc1)NC(=S)Nc1cccc(Br)c1	38.5	5.8	4.1	-0.7	x
Cc1c(/C=N/NC(=O)c2ccccc2O)c2ccccn2c1C(=O)c1ccc(F)cc1	7.3	98.0*	14.4*	-28.5	56.4*
CCn1cc(C(=O)NCCC(C)C)c(=O)c2cc(F)c(N3CCN(C(=O)c4ccco4)CC3)cc21	16.3	-2.6	0.7	0.6	x
Cc1ccc(NC(=O)C2CCN(S(=O)(=O)c3ccc(N4CCCC4=O)cc3)CC2)cc1Cl	20.7	101.6*	1.9	5.7	108.0*
Cc1cc(C)c(S(=O)(=O)N2CCN(C3CC(=O)N(c4ccccc4Cl)C3=O)CC2)c(C)c1 (stereo not drawn)	5.0	-0.8	2.6	2.3	x
COc1ccc(N/C(N)=N/c2nc(C)cc(C)n2)cc1	-10.8	-0.6	x	1.3	x
Nc1cc(S(=O)(=O)Nc2ccc(Cl)cc2)ccc1N1CCOCC1	-3.0	91.0*	1.2	1.6	55.1*
O=C(CSc1nc2nn(-c3ccccc3)c(=O)c-2c2n1CCCCC2)Nc1cccc(F)c1	21.6	0.6	-1.6	0.3	x
Cc1ccc(S(=O)(=O)N2CCN(C(=O)c3cc4c(s3)CCCC4)CC2)cc1	12.3	-1.7	-1.2	-11.3	x
O=C(NC(NNc1ccc([N+](=O)[O-])cc1)(C(F)(F)F)C(F)(F)F)c1ccc(Cl)cc1	-19.8	98.0*	1.0	-3.2	78.3*
Cc1ccccc1NC(=O)c1ccc(CN2CCC(Cc3ccccc3)CC2)cc1	27.4	56.5*	-1.1	-0.1	-8.0	MPTP swell DR=12.4*;MPTP counter DR=35.6*
S=C(NCc1ccco1)Nc1ccc(Cl)c(Cl)c1	-4.4	93.9*	10.6*	-1.1	89.6*
C/C=C/c1ccc(OCC(=O)Nc2cc(Cl)ccc2-n2cncn2)c(OC)c1	-9.4	-1.0	2.1	0.5	x
Cc1csc2ncnc(NNC(=O)c3ccc(Cl)cc3)c12	4.5	55.2*	-0.1	-0.1	38.9*
SMILES	EBI2 block	MPTP block	GRIN3A LBD mod	SENP1 FRET inh	MPTP counter	others
O=C(NNc1ncnc2sccc12)c1ccc(Cl)cc1	-3.3	31.5	1.1	3.0	x
CSc1cccc(CN2CCC(CO)(Cc3cccc(C(F)(F)F)c3)CC2)c1	1.4	72.2*	0.8	0.2	-8.1	MPTP swell DR=5.25*;MPTP counter DR=40.5*
Cc1c(NC(=O)COc2ccc3ccccc3c2)c(=O)n(-c2ccccc2)n1C	x	x	-0.9	x	x
CCOC(=O)Cc1csc(NC(=O)CN2CCOCC2)n1	10.9	-0.2	-2.6	3.1	x
O=C1C2C3C=CC(CC3)C2C(=O)N1/N=C/c1ccc(O)c(O)c1 (stereo not drawn)	2.4	1.9	0.5	-0.8	x
CCCCNc1c(-c2cccc(-c3ccc(OC)cc3)c2)nc2cc(C)ccn12	-0.5	62.7*	-15.4	-66.2	101.8*
CCCN1CCC(N2CCCC(C(=O)O)C2)CC1 (stereo not drawn)	2.7	-1.8	4.0	-1.1	x
CCCCc1ccc(-n2nnnc2SCC(=O)Nc2cc(OC)c([N+](=O)[O-])cc2C)cc1	21.6	63.6*	1.9	2.3	53.5*
O=C(NC(=S)Nn1cnc2c(cnn2-c2ccccc2)c1=O)c1ccccc1	2.6	1.0	-9.9	0.0	x
CCN(c1cccc(C(F)(F)F)c1)S(=O)(=O)c1ccc2c(c1)CCN2C(=O)C1CC1	17.8	62.2*	0.7	-0.1	63.5*
O=C(Nc1cccc(S(=O)(=O)Nc2ccc(Cl)cc2)c1)c1cc2c(s1)CCCC2	8.3	97.3*	32.2*	-0.4	82.8*
Cc1ccc(-n2c(C)cc(C3=NNC(=NC4CC4)SC3)c2C)cc1C	-35.6	79.1*	-4.2	-2.8	83.2*
Cc1cc(N2CCN(c3nc4ccccc4s3)CC2)n2ncnc2n1	-5.3	82.1*	-0.2	1.1	72.8*
Cn1c2c(c(=O)n(C)c1=O)CN(Cc1ccccc1)CN2	0.6	-0.7	x	-0.1	x
Cc1ccc([N+](=O)[O-])c(OCC(O)CNC(C)(C)C)c1 (stereo not drawn)	-6.1	1.8	2.0	3.5	x
Cc1ccc(-n2ncc3c(N4CCCC(C)C4)ncnc32)c(C)c1 (stereo not drawn)	-4.1	58.7*	-0.5	0.4	42.8*
c1coc(Cn2c(-c3ccco3)nc3ccccc32)c1	-14.1	51.1*	0.7	-55.8	-6.5
O=C(O)CN1C(=O)/C(=C\c2ccccc2OCc2ccc(Cl)cc2)SC1=S	-5.4	5.5	6.1	0.5	x
NNC(=O)COc1ccc2oc3c(c2c1)CCCC3	-5.0	-0.3	-0.6	0.0	x
CCCCc1ccc(NC(=S)NCc2cccc(OC)c2)cc1	3.0	70.4*	11.0*	-0.6	91.0*
COc1ccc(/C=C/C(=O)N2CCN(C)CC2)cc1OC	-4.2	-0.1	-0.5	-0.8	x
COc1ccc(NC(=O)C2C3C=CC4(O3)C2C(=O)N(CCCN2CCCC(C)C2)C4C(=O)NC2CCCCC2)cc1 (stereo not drawn)	0.4	-1.8	-1.2	-4.5	x
O=C(Nc1nc(-c2cc3ccccc3o2)cs1)c1ccc(S(=O)(=O)N2CCCC2)cc1	16.4	62.8*	-1.5	0.3	81.6*
O=C(/C=C/NNC(=O)c1cccc(Br)c1)c1cccc(Br)c1	9.1	51.0*	0.0	-3.4	58.2*
N/C(=N\OC(=O)COc1ccc2ccccc2c1)c1cccnc1	3.5	60.8*	-2.1	1.5	83.6*

Bioassay records (PubChem BioAssay)
